Data: ChEMBL document CHEMBL4364285 (J Med Chem, 2019)
Activity calls are given as the source filed them. No cut-off for these calls is given here.

Assays:
Cereblon isoform 4 = molecular target: T1, Cereblon isoform 4 (Magnetospirillum gryphiswaldense, UniProt A4TVL0); test: Inhibition of MANT-uracil binding to wild-type Magnetospirillum gryphiswaldense CRBN isoform 4 by FRET assay
T1 sequence (A4TVL0 whole entry): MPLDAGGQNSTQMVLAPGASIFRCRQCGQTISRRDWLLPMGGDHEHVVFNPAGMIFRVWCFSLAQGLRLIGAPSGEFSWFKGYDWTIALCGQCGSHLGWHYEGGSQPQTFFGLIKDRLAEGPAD
Outline: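 Wild-type MsCI4 FRET binding assay, following an earlier protocol. Compounds were dissolved in DMSO, or in water or bicarbonate buffer where soluble. Ki values were derived from the binding curves.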

[1] = molecular target: Protein cereblon/Zinc finger protein Aiolos (Homo sapiens) (UniProt Q96SW2+Q9UKT9); test: Inhibition of CRBN-mediated IKFZ3 degradation in human OPM2 cells measured after 24 hrs by Western blot analysis; format: cell-based
[2] = Solubility of the compound in bicarbonate buffer; format: physicochemical
[3] = Solubility of the compound in water; format: physicochemical; conditions: buffer
THP-1 = test: Inhibition of TPA-induced TNFalpha production in human THP1 cells at 3 uM by ELISA relative to control; format: functional
[4] = Terminal elimination half life in healthy human at 50 to 400 mg, po at pH 7.4; format: ADME, organism-based; conditions: in vivo, read-out: beta t1/2

Sequence of Protein cereblon/Zinc finger protein Aiolos (Homo sapiens) (Q96SW2 whole entry, looked up): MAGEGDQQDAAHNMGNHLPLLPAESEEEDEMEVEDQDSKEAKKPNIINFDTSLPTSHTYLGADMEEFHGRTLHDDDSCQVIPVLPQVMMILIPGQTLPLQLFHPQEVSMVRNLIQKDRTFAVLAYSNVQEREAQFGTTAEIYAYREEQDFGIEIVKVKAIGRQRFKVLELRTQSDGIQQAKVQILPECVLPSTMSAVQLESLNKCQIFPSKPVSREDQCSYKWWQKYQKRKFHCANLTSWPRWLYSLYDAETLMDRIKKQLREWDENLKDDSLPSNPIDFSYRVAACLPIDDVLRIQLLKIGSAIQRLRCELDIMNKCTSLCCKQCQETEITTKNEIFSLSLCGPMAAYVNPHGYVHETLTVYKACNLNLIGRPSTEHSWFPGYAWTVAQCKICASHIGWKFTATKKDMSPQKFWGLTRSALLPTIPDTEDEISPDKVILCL
Sequence of Protein cereblon/Zinc finger protein Aiolos (Homo sapiens) (Q9UKT9 whole entry, looked up): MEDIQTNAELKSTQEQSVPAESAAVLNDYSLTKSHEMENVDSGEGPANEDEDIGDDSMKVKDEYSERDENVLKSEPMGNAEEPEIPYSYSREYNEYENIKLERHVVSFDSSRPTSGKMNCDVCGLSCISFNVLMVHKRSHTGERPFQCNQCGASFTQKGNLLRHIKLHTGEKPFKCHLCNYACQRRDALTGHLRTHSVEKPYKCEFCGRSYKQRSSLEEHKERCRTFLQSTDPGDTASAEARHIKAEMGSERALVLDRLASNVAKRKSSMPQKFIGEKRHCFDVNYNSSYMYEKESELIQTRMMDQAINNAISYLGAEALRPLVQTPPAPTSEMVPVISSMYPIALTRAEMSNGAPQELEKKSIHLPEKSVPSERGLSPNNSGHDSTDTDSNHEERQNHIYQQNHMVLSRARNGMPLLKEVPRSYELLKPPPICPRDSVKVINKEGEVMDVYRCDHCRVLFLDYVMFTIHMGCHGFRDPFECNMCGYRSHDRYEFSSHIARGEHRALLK

SMILES | Ki (Cereblon isoform 4) | inhibition [1] | other results
O=C1CC(N2C(=O)c3ccc([N+](=O)[O-])cc3C2=O)C(=O)N1 (stereo unspecified) | 11 µM | inactive | –
Nc1cccc2c1CN(C1CCC(=O)NC1=O)C2=O (stereo unspecified) [LENALIDOMIDE] | 3.1 µM | – | –
O=C(O)CCC(=O)NCc1ccc(COC(=O)NC2CCC(=O)NC2=O)cc1 (stereo unspecified) | 36 µM | inactive | solubility [2]: > 200 mM
Nc1cccc2c1C(=O)N(C1CC(=O)NC1=O)C2=O (stereo unspecified) | > 40 µM | – | –
O=C1CCC(NC(=O)OC[C@@H]2CCCN2)C(=O)N1 (stereo partly specified) | 45 µM | inactive | –
O=C1CCC(N2C(=O)c3ccc([N+](=O)[O-])cc3C2=O)C(=O)N1 (stereo unspecified) | 9 µM | inactive | –
O=C1CC(NC(=O)Cc2ccccc2)C(=O)N1 (stereo unspecified) | > 40 µM | inactive | –
O=C1CC(NC(=O)c2sc3cccc(Cl)c3c2Cl)C(=O)N1 (stereo unspecified) | 20 µM | inactive | –
NCc1ccc(COC(=O)NC2CC(=O)NC2=O)cc1.O=C(O)C(F)(F)F (stereo unspecified) | 12 µM | inactive | solubility [3]: Soluble
Nc1cccc2c1C(=O)N(C1CCC(=O)NC1=O)C2=O (stereo unspecified) [POMALIDOMIDE] | 0.8 µM | – | –
O=C1CCC(NC(=O)c2ccccc2C(=O)O)C(=O)N1 (stereo unspecified) | – | – | inhibition at 3 µM (THP-1): 80%
CC(C)=CC(=O)NC1CC(=O)NC1=O (stereo unspecified) | > 40 µM | inactive | –
O=C1CC(NC(=O)c2cc([N+](=O)[O-])cc([N+](=O)[O-])c2)C(=O)N1 (stereo unspecified) | > 99 µM | inactive | –
O=C(O)CCC(=O)NCc1ccc(COC(=O)NC2CC(=O)NC2=O)cc1 (stereo unspecified) | 12 µM | inactive | solubility [2]: > 200 mM
O=C(/C=C/c1ccccc1)NC1CC(=O)NC1=O (stereo unspecified) | 20 µM | – | –
O=C1CC(NC(=O)c2sc3ccccc3c2Cl)C(=O)N1 (stereo unspecified) | > 40 µM | inactive | –
O=C1CCC(N2C(=O)c3ccccc3C2=O)C(=O)N1 (stereo unspecified) [THALIDOMIDE] | – | – | half-life [4]: 5.5 to 7.3 h
NC[C@H]1CC[C@@H](COC(=O)NC2CCC(=O)NC2=O)CC1.O=C(O)C(F)(F)F (stereo partly specified) | – | inactive | solubility [3]: Soluble
O=C1CC(N2C(=O)c3cccc([N+](=O)[O-])c3C2=O)C(=O)N1 (stereo unspecified) | > 40 µM | inactive | –
O=C1CCC(N2C(=O)c3cccc([N+](=O)[O-])c3C2=O)C(=O)N1 (stereo unspecified) | > 40 µM | inactive | –
O=C1CC(NC(=O)OC[C@@H]2CCCN2)C(=O)N1 (stereo partly specified) | – | inactive | –
NC[C@H]1CC[C@@H](COC(=O)NC2CC(=O)NC2=O)CC1.O=C(O)C(F)(F)F (stereo partly specified) | – | inactive | solubility [3]: Soluble
O=C1CC(NC(=O)OCc2ccccc2)C(=O)N1 (stereo unspecified) | 4 µM | – | –
